# Measurements from ChEMBL document CHEMBL1157799, “Creating an antibacterial with in vivo efficacy: synthesis and characterization of potent inhibitors of the bacterial cell division protein FtsZ with improved pharmaceutical properties” (J Med Chem, 2010).
# Calls of active or inactive are those of the source. The rule behind the calls is not given here.
# Experiments:
# Staphylococcus aureus [1] = assay: Antibacterial activity against Staphylococcus aureus ATCC 29213 by broth microdilution assay; type: functional
# How it was run: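 Broth microdilution MIC per CLSI recommendations; reproducibility within one 2-fold dilution of the end point.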
# [2] = biological target: T1, Cell division protein FtsZ (Staphylococcus aureus) (UniProt P0A031); assay: Inhibition of Staphylococcus aureus ATCC 29213 FtsZ assessed as lowest drug level required for ballooning of cells by light microscopy
# T1 sequence (whole entry): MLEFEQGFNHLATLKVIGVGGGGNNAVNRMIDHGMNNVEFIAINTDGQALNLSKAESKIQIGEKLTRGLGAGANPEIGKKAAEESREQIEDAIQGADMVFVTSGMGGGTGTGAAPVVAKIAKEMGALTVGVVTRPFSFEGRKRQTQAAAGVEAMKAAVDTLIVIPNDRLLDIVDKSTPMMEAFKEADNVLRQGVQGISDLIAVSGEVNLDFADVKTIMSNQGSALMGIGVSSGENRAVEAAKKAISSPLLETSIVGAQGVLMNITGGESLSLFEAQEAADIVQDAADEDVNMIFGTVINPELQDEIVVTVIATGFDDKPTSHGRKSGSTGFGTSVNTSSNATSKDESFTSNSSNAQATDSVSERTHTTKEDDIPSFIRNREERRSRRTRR
# How it was run: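 Cocci examined by light microscopy for morphology. Value is the lowest concentration at which ballooning appears; WT is recorded when morphology is unchanged.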
# Plasma [3] = assay: Plasma protein binding in mouse at 10 uM by equilibrium dialysis; type: ADME, cell-free
# How it was run: (§1)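 Binding to plasma measured by equilibrium dialysis of a 10 µM compound solution. Reported as fraction unbound or percent bound.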
# Staphylococcus aureus [4] = assay: Antibacterial activity against Staphylococcus aureus ATCC 29213 by broth microdilution assay in presence of 2% bovine serum albumin; type: functional
# How it was run: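 Broth microdilution MIC per CLSI recommendations, with 2% w/v bovine serum albumin added to the assay medium to track the effect of protein on antibacterial activity.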
# Cytochrome P450 3A4 = Cytochrome P450 3A4 (Homo sapiens, UniProt P08684); assay: Inhibition of human recombinant CYP3A4 by fluorescence assay; type: ADME
# How it was run: (§2)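 Human recombinant CYP isozymes tested by metabolism of fluorogenic substrates, read by fluorescence. IC50 in µg/mL.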
# [5] = Clearance in mouse microsome at 10 uM by LC/MS/MS analysis; type: ADME, Liver; details: microsomes
# How it was run: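 Microsomal stability: compound at 10 µM incubated with microsomes. Parent remaining followed over a time course by LC/MS to give clearance per mg protein.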
# Plasma [6] = assay: Fraction unbound in mouse plasma at 10 uM by equilibrium dialysis; type: ADME, cell-free; how it was run: as §1
# [7] = Clearance in mouse hepatocytes at 10 uM assessed per 10^6 cells by LC/MS/MS analysis; type: ADME, cell-based, Liver, Hepatocyte
# How it was run: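 Hepatocyte stability: compound at 10 µM incubated with hepatocytes. Parent loss over a time course measured by LC/MS/MS, and clearance expressed per 10⁶ cells.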
# Cytochrome P450 2C9 = Cytochrome P450 2C9 (Homo sapiens, UniProt P11712); assay: Inhibition of human recombinant CYP2C9 by fluorescence assay; type: ADME; how it was run: as §2
# Cytochrome P450 1A2 = biological target: T2, Cytochrome P450 1A2 (Homo sapiens, UniProt P05177); assay: Inhibition of human recombinant CYP1A2 by fluorescence assay; type: ADME; how it was run: as §2
# T2 sequence (P05177 whole entry): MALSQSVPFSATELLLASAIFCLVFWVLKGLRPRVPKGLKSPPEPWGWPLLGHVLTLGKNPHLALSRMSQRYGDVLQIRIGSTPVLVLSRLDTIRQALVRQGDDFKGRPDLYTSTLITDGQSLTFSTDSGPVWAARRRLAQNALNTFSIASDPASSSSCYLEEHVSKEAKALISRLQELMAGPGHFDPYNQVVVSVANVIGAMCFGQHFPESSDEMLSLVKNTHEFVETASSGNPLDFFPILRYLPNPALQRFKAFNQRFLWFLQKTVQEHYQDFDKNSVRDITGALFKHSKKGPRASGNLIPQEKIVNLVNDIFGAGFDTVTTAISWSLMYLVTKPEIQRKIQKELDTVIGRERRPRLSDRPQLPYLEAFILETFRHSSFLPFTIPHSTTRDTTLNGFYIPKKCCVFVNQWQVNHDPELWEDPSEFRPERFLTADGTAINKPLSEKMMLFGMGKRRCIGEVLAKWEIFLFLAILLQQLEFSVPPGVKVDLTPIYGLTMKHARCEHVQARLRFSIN
# [8] = Chemical stability in phosphate buffered saline assessed as compound remaining at 10 uM after 24 hrs by LC/MS/MS analysis; type: physicochemical; details: buffer
# How it was run: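 10 µM solution in phosphate buffered saline held 24 h at 37 °C. Parent remaining quantified by LC/MS.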
# Staphylococcus aureus [9] = assay: Antimicrobial activity against Staphylococcus aureus Smith infected in mouse assessed as suppression of bacteria-induced mortality at 3 to 30 mg/kg, sc administered as single dose 1 hr after bacterial inoculation measured on day 2; type: functional, organism-based
# How it was run: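 Mice inoculated IP with an LD90-100 of S. aureus Smith in 0.5 mL brain heart infusion broth with 5% mucin (4×10⁵ CFU/mouse for the IP study, 5×10⁵ CFU/mouse for the SC study). Vehicle or test agent given SC or IP 1 h post-infection at 3, 10 or 30 mg/kg. Mortality followed 7 days. ED50 by nonlinear regression.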
# Plasma [10] = assay: Metabolic stability in mouse plasma assessed as compound remaining at 10 uM after 24 hrs by LC/MS/MS analysis; type: ADME, cell-free
# How it was run: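 10 µM compound in mouse plasma incubated 24 h at 37 °C. Percent remaining measured by LC/MS.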
# Cytochrome P450 2D6 = Cytochrome P450 2D6 (Homo sapiens, UniProt P10635); assay: Inhibition of human recombinant CYP2D6 by fluorescence assay; type: ADME; how it was run: as §2
# Staphylococcus aureus [11] = assay: Antimicrobial activity against Staphylococcus aureus Smith infected in sc dosed mouse administered as single dose 1 hr after bacterial inoculation; type: functional
# How it was run: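 Mice inoculated IP with an LD90-100 of S. aureus Smith (5×10^5 CFU/mouse) in 0.5 mL brain heart infusion broth with 5% mucin. Single SC dose of test substance or vehicle 1 h after inoculation, at 3, 10 or 30 mg/kg. Mortality monitored for 7 days. ED50 by nonlinear regression.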
# Staphylococcus aureus [12] = assay: Antimicrobial activity against Staphylococcus aureus Smith infected in ip dosed mouse administered as single dose 1 hr after bacterial inoculation; type: functional
# How it was run: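 Mice inoculated IP with an LD90-100 of S. aureus Smith (4×10^5 CFU/mouse) in 0.5 mL brain heart infusion broth with 5% mucin. Single IP dose of test substance or vehicle 1 h after inoculation, at 3, 10 or 30 mg/kg. Mortality monitored for 7 days. ED50 by nonlinear regression.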
# Plasma [13] = assay: Fraction unbound in human plasma at 10 uM by equilibrium dialysis; type: ADME, cell-free; how it was run: as §1
# Cytochrome P450 2C19 = Cytochrome P450 2C19 (Homo sapiens, UniProt P33261); assay: Inhibition of human recombinant CYP2C19 by fluorescence assay; type: ADME; how it was run: as §2
# Chain of Cytochrome P450 2C19 (P33261 whole entry): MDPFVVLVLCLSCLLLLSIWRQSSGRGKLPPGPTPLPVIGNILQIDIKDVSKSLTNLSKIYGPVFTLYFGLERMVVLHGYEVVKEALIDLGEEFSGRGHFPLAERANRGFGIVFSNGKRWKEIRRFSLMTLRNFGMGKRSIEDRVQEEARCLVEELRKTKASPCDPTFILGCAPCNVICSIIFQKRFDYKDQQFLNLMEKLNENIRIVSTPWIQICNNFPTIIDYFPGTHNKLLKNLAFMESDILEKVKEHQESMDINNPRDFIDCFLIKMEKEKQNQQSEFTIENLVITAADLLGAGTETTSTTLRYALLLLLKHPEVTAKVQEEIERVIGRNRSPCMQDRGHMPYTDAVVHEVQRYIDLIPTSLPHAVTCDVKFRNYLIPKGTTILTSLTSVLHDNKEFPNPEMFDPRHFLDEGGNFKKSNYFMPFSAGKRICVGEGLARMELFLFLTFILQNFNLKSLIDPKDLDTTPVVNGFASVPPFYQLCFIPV
# Chain of Cytochrome P450 2D6 (P10635 whole entry): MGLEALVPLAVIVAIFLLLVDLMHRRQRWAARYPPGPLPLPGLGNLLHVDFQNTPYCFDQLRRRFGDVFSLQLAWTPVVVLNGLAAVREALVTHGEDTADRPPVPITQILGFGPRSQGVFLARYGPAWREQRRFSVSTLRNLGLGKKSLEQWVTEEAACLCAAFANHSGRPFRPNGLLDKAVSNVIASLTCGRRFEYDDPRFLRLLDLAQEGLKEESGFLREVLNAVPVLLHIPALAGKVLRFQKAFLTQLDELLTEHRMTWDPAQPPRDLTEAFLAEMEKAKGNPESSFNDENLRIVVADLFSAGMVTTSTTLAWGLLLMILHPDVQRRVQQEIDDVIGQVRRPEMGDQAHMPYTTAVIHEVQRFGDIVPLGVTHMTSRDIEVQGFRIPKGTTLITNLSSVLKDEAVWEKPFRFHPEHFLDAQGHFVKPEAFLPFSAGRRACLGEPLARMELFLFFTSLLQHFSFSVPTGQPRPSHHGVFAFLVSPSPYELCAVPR
# Chain of Cytochrome P450 2C9 (P11712 whole entry): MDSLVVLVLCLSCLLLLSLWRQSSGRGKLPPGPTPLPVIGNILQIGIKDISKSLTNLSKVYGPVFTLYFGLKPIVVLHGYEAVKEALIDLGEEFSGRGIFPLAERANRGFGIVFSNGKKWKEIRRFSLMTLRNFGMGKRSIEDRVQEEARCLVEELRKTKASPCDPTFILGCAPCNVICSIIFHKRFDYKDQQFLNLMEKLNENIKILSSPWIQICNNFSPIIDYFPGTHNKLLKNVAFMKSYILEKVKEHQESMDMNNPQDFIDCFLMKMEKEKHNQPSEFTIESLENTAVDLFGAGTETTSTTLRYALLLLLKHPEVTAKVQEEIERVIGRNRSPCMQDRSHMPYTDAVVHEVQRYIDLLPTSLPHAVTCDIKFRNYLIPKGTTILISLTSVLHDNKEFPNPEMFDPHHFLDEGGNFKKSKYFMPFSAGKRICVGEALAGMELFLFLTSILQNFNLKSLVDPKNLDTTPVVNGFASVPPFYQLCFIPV
# Chain of Cytochrome P450 3A4 (P08684 whole entry): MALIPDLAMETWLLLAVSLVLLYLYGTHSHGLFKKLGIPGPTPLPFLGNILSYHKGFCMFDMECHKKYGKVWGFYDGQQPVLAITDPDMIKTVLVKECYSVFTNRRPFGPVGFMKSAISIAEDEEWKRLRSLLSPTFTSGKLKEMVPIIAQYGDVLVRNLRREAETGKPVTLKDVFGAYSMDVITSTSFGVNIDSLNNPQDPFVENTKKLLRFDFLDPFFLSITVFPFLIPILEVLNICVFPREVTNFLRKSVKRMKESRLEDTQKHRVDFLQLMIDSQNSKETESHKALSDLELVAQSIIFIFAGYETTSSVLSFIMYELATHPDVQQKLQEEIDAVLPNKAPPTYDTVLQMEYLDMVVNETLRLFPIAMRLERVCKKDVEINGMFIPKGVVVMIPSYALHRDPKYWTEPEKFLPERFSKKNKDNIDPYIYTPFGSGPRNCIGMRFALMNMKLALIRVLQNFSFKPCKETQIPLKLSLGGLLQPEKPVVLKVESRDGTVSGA
Structure (SMILES),MIC (Staphylococcus aureus [1]),Activity [2],other results
COC(=O)c1ccc2sc(COc3ccc(F)c(C(N)=O)c3F)nc2c1,1 µg/mL,2 µg/mL,
NC(=O)c1c(F)ccc(OCc2nc3cccc(-c4ccccc4)c3s2)c1F,> 256 µg/mL,,
Cc1ccc2nc(COc3ccc(F)c(C(N)=O)c3F)sc2c1,8 µg/mL,,
CCOc1cnc2sc(COc3ccc(F)c(C(N)=O)c3F)nc2c1,0.125 µg/mL,,PPB (Plasma [3]): 89.9%; MIC (Staphylococcus aureus [4]): 0.25 µg/mL
NC(=O)c1c(F)ccc(OCc2nc3cc(Cl)ccc3s2)c1F,,0.25 µg/mL,IC50 (Cytochrome P450 3A4): > 33.8 µM; CL [5]: 14 µL/min/mg; Fu (Plasma [6]): 3%; CL [7]: 31.2 uL/min/10^6cells; IC50 (Cytochrome P450 2C9): > 33.8 µM; PPB (Plasma [3]): 96.4%; IC50 (Cytochrome P450 1A2): > 33.8 µM; Stability [8]: 99%; Activity (Staphylococcus aureus [9]): inactive; Stability (Plasma [10]): 99%; IC50 (Cytochrome P450 2D6): > 33.8 µM; ED50 (Staphylococcus aureus [11]): > 30 mg/kg; ED50 (Staphylococcus aureus [12]): 41 mg/kg; Fu (Plasma [13]): 1%; IC50 (Cytochrome P450 2C19): > 33.8 µM
Cc1csc(COc2ccc(F)c(C(N)=O)c2F)c1,,,MIC [2]: 32 µg/mL; MIC (Staphylococcus aureus [4]): 128 µg/mL
Cc1ccc2sc(COc3ccc(F)c(C(N)=O)c3F)nc2c1,4 µg/mL,8 µg/mL,
NC(=O)c1c(F)ccc(Oc2nc3ccccc3s2)c1F,> 256 µg/mL,,MIC (Staphylococcus aureus [4]): > 256 µg/mL
NC(=O)c1c(F)ccc(OCc2nc3c(-c4ccccc4)cccc3s2)c1F,> 256 µg/mL,,
CCCc1ccc2sc(COc3ccc(F)c(C(N)=O)c3F)nc2c1,,0.125 µg/mL,
NC(=O)c1c(F)ccc(OCc2nc3cc(Cl)ncc3s2)c1F,8 µg/mL,,MIC (Staphylococcus aureus [4]): 32 µg/mL
NC(=O)c1c(F)ccc(OCc2nc3cc(-c4ccccc4)ccc3s2)c1F,0.25 µg/mL,0.5 µg/mL,PPB (Plasma [3]): 99.2%
NC(=O)c1c(F)ccc(OCCn2cccn2)c1F,256 µg/mL,,MIC (Staphylococcus aureus [4]): 256 µg/mL
Cc1cnc(COc2ccc(F)c(C(N)=O)c2F)s1,256 µg/mL,,MIC (Staphylococcus aureus [4]): 256 µg/mL
NC(=O)c1c(F)ccc(OCc2nc3cc(C(=O)O)ccc3s2)c1F,> 64 µg/mL,,
COc1cccc2sc(COc3ccc(F)c(C(N)=O)c3F)nc12,16 µg/mL,64 µg/mL,
NC(=O)c1c(F)ccc(OCc2nc3cc(-c4ncno4)ccc3s2)c1F,0.5 µg/mL,0.5 µg/mL,
NC(=O)c1c(F)ccc(OCc2nc3cc(N)ccc3s2)c1F,> 64 µg/mL,,
Cc1cccc2sc(COc3ccc(F)c(C(N)=O)c3F)nc12,16 µg/mL,2050 µg/mL,
CCOc1ccc2sc(COc3ccc(F)c(C(N)=O)c3F)nc2c1,,0.125 µg/mL,PPB (Plasma [3]): 96.4%
COc1ccc2nc(COc3ccc(F)c(C(N)=O)c3F)sc2c1,> 256 µg/mL,,
